Data as given in ChEMBL document CHEMBL1268908, “Design, synthesis, radiolabeling, and in vivo evaluation of carbon-11 labeled N-[2-[4-(3-cyanopyridin-2-yl)piperazin-1-yl]ethyl]-3-methoxybenzamide, a potential positron emission tomography tracer for the dopamine D(4) receptors” (J Med Chem, 2010).
Active and inactive are the calls of the source. No cut-off for these calls is given here.

Assays:
[1] = biological target: Sigma non-opioid intracellular receptor 1 (Homo sapiens) (UniProt Q99720); assay: Displacement of [3H](+)-pentazocine from human sigma 1 receptor expressed in MCF7 cells at 1 uM after 180 mins by scintillation counting; type: cell-based
Chain of Sigma non-opioid intracellular receptor 1 (Homo sapiens) (Q99720 whole entry): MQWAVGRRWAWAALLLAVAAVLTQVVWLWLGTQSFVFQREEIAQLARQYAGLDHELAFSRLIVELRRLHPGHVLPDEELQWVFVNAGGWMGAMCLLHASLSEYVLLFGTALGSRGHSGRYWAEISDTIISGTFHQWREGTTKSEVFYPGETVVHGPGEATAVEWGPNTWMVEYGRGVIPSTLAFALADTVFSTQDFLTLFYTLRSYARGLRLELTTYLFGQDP
In short: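 Membranes from MCF-7 cells stably expressing cloned human σ1 receptor, 0.01–0.05 mg/mL protein, in 50 mM Tris pH 8.0. Incubated 180 min at 37 °C with shaking with 1 nM [3H]-(+)-pentazocine and 1 μM compound; BD1063 defined nonspecific binding. Filtered on PEI-treated GF/C, washed with ice-cold buffer, scintillation counted; triplicates, 3–4 experiments.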

[2] = biological target: T1, D(4) dopamine receptor (Rattus norvegicus, UniProt P30729); assay: Displacement of [3H]MSP from rat dopamine D4 receptor expressed in HEK293 cells after 90 mins by scintillation counting; type: cell-based
T1 sequence (P30729 whole entry): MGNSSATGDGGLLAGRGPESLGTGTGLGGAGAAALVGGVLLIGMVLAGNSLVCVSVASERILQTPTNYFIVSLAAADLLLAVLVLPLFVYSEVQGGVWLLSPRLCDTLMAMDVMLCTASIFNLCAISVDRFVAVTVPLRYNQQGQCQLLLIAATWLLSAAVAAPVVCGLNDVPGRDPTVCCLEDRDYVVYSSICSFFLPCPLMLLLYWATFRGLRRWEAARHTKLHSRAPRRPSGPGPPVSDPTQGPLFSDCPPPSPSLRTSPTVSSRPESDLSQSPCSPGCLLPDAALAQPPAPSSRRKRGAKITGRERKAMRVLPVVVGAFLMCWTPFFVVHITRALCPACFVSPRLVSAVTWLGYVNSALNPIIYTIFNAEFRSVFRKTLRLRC
In short: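 Competition binding on fresh membranes from HEK293 cells stably expressing rat D4 receptor, with about […] [3H]methylspiperone for 90 min at 25 °C in 50 mM Tris pH 7.4; (+)-butaclamol defined nonspecific binding. Filtered and scintillation counted. IC50 converted to Ki by Cheng–Prusoff; triplicates, 3–4 experiments.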

[3] = biological target: D(2) dopamine receptor (Rattus norvegicus) (UniProt P61169); assay: Displacement of [3H]MSP from rat dopamine D2L receptor expressed in HEK293 cells at 1 uM after 90 mins by scintillation counting; type: cell-based
Chain of D(2) dopamine receptor (Rattus norvegicus) (P61169 whole entry): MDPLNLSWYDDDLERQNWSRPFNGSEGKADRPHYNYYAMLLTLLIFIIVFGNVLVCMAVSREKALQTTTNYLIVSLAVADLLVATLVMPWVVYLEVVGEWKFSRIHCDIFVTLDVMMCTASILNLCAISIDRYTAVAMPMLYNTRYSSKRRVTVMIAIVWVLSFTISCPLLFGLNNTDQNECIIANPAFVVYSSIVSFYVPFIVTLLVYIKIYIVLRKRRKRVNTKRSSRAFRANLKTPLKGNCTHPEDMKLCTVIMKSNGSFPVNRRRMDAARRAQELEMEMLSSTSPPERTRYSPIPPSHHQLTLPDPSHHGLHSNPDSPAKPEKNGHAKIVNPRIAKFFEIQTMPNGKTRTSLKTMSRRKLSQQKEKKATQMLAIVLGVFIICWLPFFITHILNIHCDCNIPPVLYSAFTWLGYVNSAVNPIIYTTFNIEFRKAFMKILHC
In short: (§1)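 HEK293 membranes stably expressing rat D2 or human 5-HT1A, 5-HT2A or 5-HT2C receptors, used fresh. Incubated 90 min at 25 °C in 50 mM Tris pH 7.4 with about […] radioligand and 1 μM compound (DMSO or DMF stock diluted ≥1:1000). Nonspecific binding defined by (+)-butaclamol for D2, NAN-190 for 5-HT1A and mianserin for 5-HT2A/2C. PEI-GF/C filtration, scintillation count; % displacement from triplicates, 3–4 repeats.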

[4] = Distribution coefficient, log D of the compound at pH 7.4; type: physicochemical; conditions: octanol/water
[5] = Dissociation constant, pKa of the compound; type: physicochemical
[6] = Lipophilicity, log P of the compound; type: physicochemical; conditions: octanol/water
[7] = biological target: T2, 5-hydroxytryptamine receptor 1A (Homo sapiens) (UniProt P08908); assay: Displacement of [3H]MPPF from human 5HT1A receptor expressed in HEK293 cells at 1 uM after 90 mins by scintillation counting; type: cell-based; in short: as §1
T2 sequence (whole entry): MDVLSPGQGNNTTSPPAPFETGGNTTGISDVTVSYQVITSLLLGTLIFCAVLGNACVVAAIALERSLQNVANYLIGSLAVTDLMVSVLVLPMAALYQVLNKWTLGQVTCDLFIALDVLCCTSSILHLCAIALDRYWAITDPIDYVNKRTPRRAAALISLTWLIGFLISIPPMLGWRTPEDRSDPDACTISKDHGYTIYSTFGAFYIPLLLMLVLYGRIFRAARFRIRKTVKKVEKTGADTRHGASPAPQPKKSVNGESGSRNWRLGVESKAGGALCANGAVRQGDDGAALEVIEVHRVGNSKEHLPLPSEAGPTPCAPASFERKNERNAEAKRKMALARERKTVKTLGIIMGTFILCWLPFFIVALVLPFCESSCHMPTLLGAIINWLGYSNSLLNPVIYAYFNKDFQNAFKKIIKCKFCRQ

[8] = system: Plasma; assay: Drug level in CD1 mouse plasma at 10 mg/kg, ip after 30 to 60 mins; type: ADME, organism-based; parameters: dose 10 mg/kg, route intraperitoneal; conditions: in vivo
In short: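 Male CD1 mice, 25–30 g, given 10 mg/kg ip in ethanol/PEG 40/saline (10:40:50). Killed at 15–240 min. Plasma (0.2 mL) alkalinised and extracted into dichloromethane with a 1-(2-thiazolyl)piperazine internal standard, then run on gradient reversed-phase HPLC-UV at 264 nm; quantification limit about 100 ng/mL. Mean ± SD, n = 3.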

[9] = Drug level in CD1 mouse brain at 10 mg/kg, ip after 30 mins; type: ADME, organism-based; parameters: dose 10 mg/kg, route intraperitoneal; conditions: read-out: Drug uptake
[10] = Drug level in CD1 mouse plasma at 10 mg/kg, ip after 30 mins; type: ADME, organism-based; parameters: dose 10 mg/kg, route intraperitoneal; conditions: read-out: Drug uptake
[11] = biological target: T3, 5-hydroxytryptamine receptor 2C (Homo sapiens) (UniProt P28335); assay: Displacement of [3H]mesulergine from human 5HT2C receptor expressed in HEK293 cells at 1 uM after 90 mins by scintillation counting; type: cell-based; in short: as §1
T3 sequence (whole entry): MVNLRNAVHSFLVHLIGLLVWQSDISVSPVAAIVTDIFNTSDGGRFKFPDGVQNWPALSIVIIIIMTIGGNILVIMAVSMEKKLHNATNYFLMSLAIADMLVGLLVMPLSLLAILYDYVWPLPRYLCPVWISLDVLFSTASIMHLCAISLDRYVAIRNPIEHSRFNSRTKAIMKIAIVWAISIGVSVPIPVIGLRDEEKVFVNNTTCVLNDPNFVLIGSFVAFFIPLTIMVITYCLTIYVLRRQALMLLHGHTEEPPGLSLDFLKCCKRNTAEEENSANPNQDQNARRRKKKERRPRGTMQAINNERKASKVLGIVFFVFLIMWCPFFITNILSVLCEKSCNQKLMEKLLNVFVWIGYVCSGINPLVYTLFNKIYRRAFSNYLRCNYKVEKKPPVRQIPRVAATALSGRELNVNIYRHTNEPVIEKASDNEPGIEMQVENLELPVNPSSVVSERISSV

[12] = biological target: Cannabinoid receptor 1 (Rattus norvegicus) (UniProt P20272); assay: Displacement of [3H]CP55940 from CB1 receptor in rat brain at 1 uM after 180 mins by scintillation counting
Chain of Cannabinoid receptor 1 (Rattus norvegicus) (P20272 whole entry): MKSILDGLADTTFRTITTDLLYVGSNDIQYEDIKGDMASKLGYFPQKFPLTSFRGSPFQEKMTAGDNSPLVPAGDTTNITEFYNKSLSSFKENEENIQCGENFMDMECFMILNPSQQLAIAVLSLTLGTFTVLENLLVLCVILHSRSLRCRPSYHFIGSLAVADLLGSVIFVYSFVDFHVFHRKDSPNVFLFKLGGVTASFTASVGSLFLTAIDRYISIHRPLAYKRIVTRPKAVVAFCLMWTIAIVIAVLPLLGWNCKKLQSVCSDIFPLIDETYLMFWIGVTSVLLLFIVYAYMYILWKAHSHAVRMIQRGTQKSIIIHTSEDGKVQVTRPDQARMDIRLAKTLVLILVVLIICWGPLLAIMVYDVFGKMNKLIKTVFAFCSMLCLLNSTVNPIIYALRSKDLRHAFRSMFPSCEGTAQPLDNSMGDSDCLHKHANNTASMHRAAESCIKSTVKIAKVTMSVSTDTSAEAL

[13] = biological target: D(3) dopamine receptor (Homo sapiens) (UniProt P35462); assay: Displacement of [3H]MSP from human dopamine D3 receptor expressed in CHO-K1 cells at 1 uM after 90 mins by scintillation counting; type: cell-based
Chain of D(3) dopamine receptor (Homo sapiens) (P35462 whole entry): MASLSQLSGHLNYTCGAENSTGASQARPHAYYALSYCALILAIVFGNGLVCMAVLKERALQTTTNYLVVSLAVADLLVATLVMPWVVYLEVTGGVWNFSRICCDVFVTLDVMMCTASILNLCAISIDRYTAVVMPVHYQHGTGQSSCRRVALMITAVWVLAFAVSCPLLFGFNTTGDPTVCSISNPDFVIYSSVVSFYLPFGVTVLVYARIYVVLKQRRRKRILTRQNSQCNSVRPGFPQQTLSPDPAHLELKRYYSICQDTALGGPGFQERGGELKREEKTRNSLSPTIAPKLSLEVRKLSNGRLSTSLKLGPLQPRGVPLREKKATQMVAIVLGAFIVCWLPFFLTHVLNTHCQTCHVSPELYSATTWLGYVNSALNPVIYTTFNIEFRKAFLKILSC
In short: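 Frozen CHO-K1 membranes carrying human D3 receptor, incubated with about […] [3H]methylspiperone and 1 μM compound for 90 min at 25 °C in 50 mM Tris pH 7.4. Nonspecific binding defined with 5 μM 7-OH-DPAT. Filtered on PEI-treated GF/C and scintillation counted; triplicate points, experiment repeated 3–4 times.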

[14] = biological target: T4, D(4) dopamine receptor (Rattus norvegicus) (UniProt P30729); assay: Agonist activity at rat dopamine D4 receptor expressed in HEK293 cells assessed as decrease in forskolin-stimulated levels of cAMP accumulation up to 10 uM; type: functional, cell-based
T4 sequence (whole entry): T1 sequence (P30729 whole entry)

[15] = biological target: 5-hydroxytryptamine receptor 2A (Homo sapiens) (UniProt P28223); assay: Displacement of [3H]MSP from human 5HT2A receptor expressed in HEK293 cells at 1 uM after 90 mins by scintillation counting; type: cell-based; in short: as §1
Chain of 5-hydroxytryptamine receptor 2A (Homo sapiens) (P28223 whole entry): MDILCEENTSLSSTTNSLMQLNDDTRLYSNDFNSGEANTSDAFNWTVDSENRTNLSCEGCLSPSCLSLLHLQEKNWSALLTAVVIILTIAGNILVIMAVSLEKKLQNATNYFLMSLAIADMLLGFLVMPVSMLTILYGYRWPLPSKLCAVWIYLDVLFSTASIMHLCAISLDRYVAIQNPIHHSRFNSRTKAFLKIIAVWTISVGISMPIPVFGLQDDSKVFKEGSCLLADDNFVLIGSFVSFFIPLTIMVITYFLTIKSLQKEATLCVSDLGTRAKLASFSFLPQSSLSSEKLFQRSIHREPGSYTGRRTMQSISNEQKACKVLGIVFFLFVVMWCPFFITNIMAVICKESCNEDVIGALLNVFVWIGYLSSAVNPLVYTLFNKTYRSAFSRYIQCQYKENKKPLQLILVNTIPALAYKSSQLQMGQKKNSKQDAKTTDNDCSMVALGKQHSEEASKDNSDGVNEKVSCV

[16] = Drug level in CD1 mouse brain at 10 mg/kg, ip after 15 mins; type: ADME, organism-based; parameters: dose 10 mg/kg, route intraperitoneal; conditions: read-out: Drug uptake
[17] = Drug level in CD1 mouse plasma at 10 mg/kg, ip after 15 mins; type: ADME, organism-based; parameters: dose 10 mg/kg, route intraperitoneal; conditions: read-out: Drug uptake

SMILES | Activity [1] [%] | Ki [2] [nM] | Activity [3] [%] | pKa [5] | logP [6] | also measured
COc1cccc(C(=O)NCCN2CCN(c3ccc(C#N)cc3)CC2)c1 | 27 | 63.9 | 0 |  |  | 
COc1cccc(C(=O)NCCN2CCN(c3ccc(C)cc3)CC2)c1 | 7.2 |  |  | 6.46 |  | logD [4]: 2.78
COc1cccc(C(=O)NCCN2CCN(c3noc4ccccc34)CC2)c1 | 13 | 1.93 | 84 | 6.24 |  | 
Cc1ccc(N2CCN(CCNC(=O)c3ccc(F)cc3)CC2)cc1 | 21 | 2.64 | 29 | 6.31 |  | 
COc1cccc(C(=O)NCCN2CCN(c3ccc(Cl)cn3)CC2)c1 | 15 |  |  | 6.45 | 3.29 | 
O=C(NCCN1CCN(c2ccc(Cl)cc2)CC1)c1ccc(F)cc1 | 29 | 1.76 | 48 | 6.46 | 3.75 | 
COc1cccc(C(=O)NCCN2CCN(c3ccc(Cl)cc3)CC2)c1 | 22 | 4.97 | 7.8 | 6.19 |  | 

Second part, led by results:

Activity [1] [%] | Ki [2] [nM] | Activity [3] [%] | pKa [5] | logP [6] | SMILES | also measured
21 | 0.34 | 89 | 6.43 | 3.79 | O=C(NCCN1CCN(c2noc3ccccc23)CC1)c1ccc(F)cc1 | logD [4]: 3.75
4.6 | 32.7 | 0 | 6.43 | 3.07 | N#Cc1ccc(N2CCN(CCNC(=O)c3ccc(F)cc3)CC2)cc1 | 
33 | 2.92 | 43 | 6.58 | 3.42 | O=C(NCCN1CCN(c2ccc(Cl)cn2)CC1)c1ccc(F)cc1 | 
8.3 | 1.52 | 4.4 | 6.71 | 2.55 | COc1cccc(C(=O)NCCN2CCN(c3ncccc3C#N)CC2)c1 | Activity [7]: 9.3%; Drug uptake [8]: 0.1 µg/mL; concentration at 0.5 h [9]: 140 ng/g; concentration at 0.5 h [10]: 0.37 µg/mL; Activity [11]: 3.2%; Activity [12]: 6.5%; Activity [13]: 5.1%; Activity [14]: Active; Activity [15]: 24%
1 | 0.93 | 32 | 6.4 | 2.37 | N#Cc1cccnc1N1CCN(CCNC(=O)c2ccc(F)cc2)CC1 | Activity [7]: 29%; Drug uptake [8]: < 0.1 µg/mL; Activity [11]: 0%; concentration at 0.25 h [16]: 470 ng/g; Activity [12]: 9.9%; Activity [13]: 7.2%; Activity [14]: Active; concentration at 0.25 h [17]: 0.13 µg/mL; Activity [15]: 53%
